In brackets after ≈: the same amount, converted by molar mass. Activity calls are given as the source filed them. The rule behind the calls is not given here.
What was measured:
[1] = test system: Plasmodium falciparum; assay: In vitro antimalarial activity against multidrug-resistant Plasmodium falciparum K1; Not active; format: functional, organism-based
Summary of the method: (§1)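 Cultured P. falciparum K1 (multidrug-resistant) tested by microculture radioisotope technique (Desjardins); growth measured as [3H]hypoxanthine uptake; EC50 taken as the concentration giving 50% reduction in parasite growth; chloroquine diphosphate and artemisinin as standards.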

[2] = Cytotoxicity against african green monkey kidney fibroblast (vero cell); format: functional, cell-based; details: Chlorocebus sabaeus
Summary of the method: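 Vero (African green monkey kidney fibroblast) cytotoxicity run by the colorimetric method of Skehan and co-workers.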

[3] = test system: Plasmodium falciparum; assay: In vitro antimalarial activity against multidrug-resistant Plasmodium falciparum K1; format: functional, organism-based; summary of the method: as §1
[4] = test system: Mycobacterium tuberculosis; assay: Growth inhibitory activity against Mycobacterium tuberculosis H37R; format: functional
Summary of the method: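 M. tuberculosis H37Ra growth inhibition measured by microplate Alamar Blue assay (MABA); read-out as MIC; isoniazid and kanamycin sulfate run as reference drugs.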

[5] = test system: Vero; assay: Cytotoxicity against african green monkey kidney fibroblast (vero cell) at a concentration less than 50 ug/mL; Inactive; format: functional, cell-based; details: Chlorocebus sabaeus

For `CCOC(=O)[C@]1(CCC2OCCO2)CC[C@@]2(c3ccccc3)O[N@@]12`, which IA [1] is on record?
The IA was “inactive”.

What about the IC50 [2] of the same compound?
The IC50 was over 50 µg/mL.

With `C=CCCC[C@]1(C(=O)OCC)CC[C@@]2(c3ccccc3)O[N@@]12` as the compound, how does the EC50 [3] read?
Its EC50 is 13.9 µg/mL (≈ 46.1 µM).

Which IC50 [2] does the source give for `Cc1c2ccncc2c(C)c2c1[nH]c1ccccc12` [ELLIPTECINE] here?
Its IC50 is 1 µg/mL (≈ 4.06 µM).

For `CCOC(=O)[C@@]1(CCC=C(C)C)CC[C@@]2(c3ccccc3)O[N@@]12`, which EC50 [3] is on record?
The EC50 was 21.9 µg/mL (≈ 69.4 µM).

Which EC50 [3] does the source give for `CCOC(=O)[C@@]1(C2C[C@H]2C(=O)OC)CC[C@@]2(c3ccccc3)O[N@]21` (stereo partly specified) here?
Its EC50 is 15.9 µg/mL (≈ 48 µM).

What about the MIC [4] of the same compound?
Its MIC is 100 µg/mL (≈ 302 µM).

What about the IC50 [2] of the same compound?
Its IC50 is 43.4 µg/mL (≈ 131 µM).

Which IA [1] does the source give for `CCOC(=O)[C@]1(CCCc2ccccc2)CC[C@@]2(c3ccccc3)O[N@@]12` here?
Its IA is “inactive”.

And the MIC [4]?
The MIC was 25 µg/mL (≈ 71.1 µM).

And the IC50 [2]?
The IC50 was over 50 µg/mL.

For `C[C@@H]1CC[C@H]2[C@@H](C)C(=O)O[C@@H]3O[C@@]4(C)CC[C@@H]1[C@]32OO4` [ARTEMISININ], which EC50 [3] is on record?
Its EC50 is 0.0011 µg/mL (≈ 0.0039 µM).

Which EC50 [3] does the source give for `CCOC(=O)[C@@]1(CCC2OCCO2)CC[C@@]2(c3ccccc3)O[N@@]12` here?
The EC50 was 14.7 µg/mL (≈ 44.1 µM).

And the MIC [4]?
The MIC was 200 µg/mL (≈ 600 µM).

And the IC50 [2]?
Its IC50 is over 50 µg/mL.

Which MIC [4] does the source give for `CCC[C@@]1(C(=O)OCC)CC[C@@]2(c3ccccc3)O[N@@]12` here?
Its MIC is 100 µg/mL (≈ 363 µM).

What about the IC50 [2] of the same compound?
Its IC50 is over 50 µg/mL.

For `CCN(CC)CCCC(C)Nc1ccnc2cc(Cl)ccc12.O=P(O)(O)O.O=P(O)(O)O` (stereo unspecified) [CHLOROQUINE PHOSPHATE], which EC50 [3] is on record?
The EC50 was 0.16 µg/mL.

Which IA [1] does the source give for `CCCC[C@@]1(C(=O)OCC)CC[C@@]2(c3ccccc3)O[N@@]12` here?
Its IA is “inactive”.

What about the IA [5] of the same compound?
The IA was “inactive”.

What about the MIC [4] of the same compound?
The MIC was 100 µg/mL (≈ 346 µM).

Which MIC [4] does the source give for `CCOC(=O)[C@]1(C)CC[C@@]2(c3ccccc3)O[N@@]12` here?
Its MIC is 200 µg/mL (≈ 809 µM).

And the IC50 [2]?
The IC50 was over 50 µg/mL.

For `CCOC(=O)[C@]1(C2C[C@H]2C(=O)OC)CC[C@@]2(c3ccccc3)O[N@]21` (stereo partly specified), which IA [1] is on record?
Its IA is “inactive”.

And the MIC [4]?
The MIC was 200 µg/mL (≈ 604 µM).

What about the IC50 [2] of the same compound?
Its IC50 is over 50 µg/mL.

With `NNC(=O)c1ccncc1` [ISONIAZID] as the compound, how does the MIC [4] read?
Its MIC is 0.05 µg/mL (≈ 0.365 µM).

For `C=CCC[C@]1(C(=O)OCC)CC[C@@]2(c3ccccc3)O[N@@]12`, which EC50 [3] is on record?
Its EC50 is 44.2 µg/mL (≈ 154 µM).

For `CCCCC[C@@]1(C(=O)OCC)CC[C@@]2(c3ccccc3)O[N@@]12`, which IA [1] is on record?
Its IA is “inactive”.

What about the MIC [4] of the same compound?
The MIC was 100 µg/mL (≈ 330 µM).

What about the IC50 [2] of the same compound?
Its IC50 is over 50 µg/mL.

Which EC50 [3] does the source give for `CCC[C@]1(C(=O)OCC)CC[C@@]2(c3ccccc3)O[N@@]12` here?
The EC50 was 21.7 µg/mL (≈ 78.8 µM).

What about the MIC [4] of the same compound?
Its MIC is 100 µg/mL (≈ 363 µM).

What about the IC50 [2] of the same compound?
The IC50 was 28.9 µg/mL (≈ 105 µM).

Which results are given for `CCOC(=O)[C@@]1(CCCc2ccccc2)CC[C@@]2(c3ccccc3)O[N@@]12`?
IA [5]: inactive; EC50 [3]: 2.9 µg/mL (≈ 8.25 µM); MIC [4]: 200 µg/mL (≈ 569 µM)

Which results are given for `CCCC[C@]1(C(=O)OCC)CC[C@@]2(c3ccccc3)O[N@@]12`?
IA [5]: inactive; EC50 [3]: 2.4 µg/mL (≈ 8.29 µM); MIC [4]: 100 µg/mL (≈ 346 µM)

With `CCCCC[C@]1(C(=O)OCC)CC[C@@]2(c3ccccc3)O[N@@]12` as the compound, how does the IA [5] read?
The IA was “inactive”.

What about the EC50 [3] of the same compound?
Its EC50 is 3.1 µg/mL (≈ 10.2 µM).

And the MIC [4]?
The MIC was 100 µg/mL (≈ 330 µM).

Which EC50 [3] does the source give for `CCOC(=O)[C@@]1(C)CC[C@@]2(c3ccccc3)O[N@]21` here?
The EC50 was 4.6 µg/mL (≈ 18.6 µM).

What about the MIC [4] of the same compound?
The MIC was 200 µg/mL (≈ 809 µM).

And the IC50 [2]?
Its IC50 is over 50 µg/mL.
